Measured values from different studies.
Each line is one published result; the experiments were not run side by side.
Target: 5'-AMP-activated protein kinase catalytic subunit alpha-2 (PRKAA2, Homo sapiens, UniProt P54646)

C[C@H]1CCN(c2nccc(-c3cnn4ncccc34)n2)C1 gave a remaining binding of 84% (binding; 1 µM).
The remaining binding of O=C(Nc1c[nH]nc1C(=O)NC1CCNCC1)c1cc(F)cc(F)c1 is reported as 100% (binding, competition with immobilised ligand; 1 µM).
The remaining binding of O=C(NCCCN1CCOCC1)c1ccc(Nc2ncc(Cl)c(-c3ccc(Cl)s3)n2)cc1 is reported as 17% (binding, competition with immobilised ligand; 1 µM).
With CN(CCCC(F)(F)F)c1nccc(-c2cnn3ncccc23)n1 the remaining binding was 100% (binding; 1 µM).
With O=C(c1ccc(Nc2nccc(-c3cc4ccccc4s3)n2)cc1)N1CCC(N2CCCC2)CC1 the remaining binding was 31% (binding, competition with immobilised ligand; 1 µM).
Nc1ncc2c(n1)-c1c([nH]c3ccc(C#CC4CC4)cc13)CCCC2 has a remaining binding of 85% (binding, competition with immobilised ligand; 1 µM).
For C=CC(=O)N1CCC(C(=O)NCC(=O)N2CCN(c3nc(-c4cnc(N)nc4C(F)F)nc(N4CCOCC4)n3)CC2)CC1, the remaining binding was 100% (binding, competition with immobilised ligand; 1 µM).
The remaining binding of CCN1CCN(Cc2ccc(C(=O)Nc3ccc(C)c(Oc4ccc5c(c4)CC(=O)N5)c3)cc2C(F)(F)F)CC1 is reported as 100% (binding, competition with immobilised ligand; 1 µM).
CC1=C(C#N)[C@@H](c2ccc3[nH]nc(C)c3c2)C(C#N)=C(c2ccc(Cl)cc2)N1 gave a remaining binding of 95.3% (cell-free assay, competition with immobilised ligand; 1 µM).
The remaining binding of C[C@@H](c1ccc(-n2cnc3c(N)ncnc32)cc1)N1CCc2nn(C)c(Cc3ccccc3)c2C1=O is reported as 100% (binding, competition with immobilised ligand; 0.1 µM).
CNC(=O)Nc1ccc2c(c1)CC[C@@]21OC(=O)N(CC(=O)N(Cc2ccc(F)cc2)[C@@H](C)C(F)(F)F)C1=O gave a remaining binding of 99% (cell-free assay, competition with immobilised ligand; 1 µM).
Cc1cnc(Nc2ccc(C(=O)N3CCC(N4CCCC4)CC3)cc2)nc1-c1cc2ccccc2s1 gave a remaining binding of 7% (binding, competition with immobilised ligand; 1 µM).
CNC(=O)Nc1ccc2c(c1)[C@@]1(CC2)OC(=O)N(CC(=O)N(Cc2ccc(F)cc2)[C@@H](C)C(F)(F)F)C1=O has a remaining binding of 57% (cell-free assay, competition with immobilised ligand; 1 µM).
With CN(C)c1ncc(F)c(-c2cnn3ncccc23)n1 the remaining binding was 100% (binding; 1 µM).
CC(=O)c1c(NS(C)(=O)=O)c2cc(-c3ccc(Cl)cc3)c(-c3ccc(Cl)cc3Cl)nc2n(C)c1=O has a remaining binding of 85% (cell-free assay, competition with immobilised ligand; 1 µM).
CN(C)c1nccc(-c2cnn3ncccc23)n1 has a remaining binding of 100% (binding; 1 µM).
For O=C(NS(=O)(=O)c1ccc(NCC2CCOCC2)c([N+](=O)[O-])c1)c1ccc(N2CCN(Cc3ccc(C(F)(F)F)cc3-c3ccc(Cl)cc3)CC2)cc1Oc1cnc2[nH]ccc2c1, the remaining binding was 100% (cell-free assay, competition with immobilised ligand; 1 µM).
With F[C@@H]1CCN(c2nccc(-c3cnn4ncccc34)n2)C1 the remaining binding was 100% (binding; 1 µM).
The remaining binding of Cc1c(NC(=O)c2cc(C(N)=O)nc3cc(F)ccc23)c(C(F)(F)F)nn1Cc1ccc(C#N)cc1 is reported as 100% (cell-free assay, competition with immobilised ligand; 1 µM).
N[C@H]1CCN(c2nccc(-c3cnn4ncccc34)n2)C1 has a remaining binding of 100% (binding; 1 µM).
CCC(=O)N[C@@H]1CC[C@H](C(=O)N(C)c2ccc(-c3nc4ccccc4o3)cc2)C1 has a remaining binding of 74% (cell-free assay, competition with immobilised ligand; 1 µM).
With CNC(=O)[C@@H]1CC[C@@H](n2c(-c3ccc4cnccc4c3)nc3ccc(C(=O)NCc4cccc(C(N)=O)c4)cc32)C1 the remaining binding was 91% (binding, competition with immobilised ligand; 1 µM).
